ChEMBL document CHEMBL1140227, “Histone deacetylase inhibitors through click chemistry” (J Med Chem, 2008)

Key:
MDA-MB-435 = experiment: Growth inhibition of human MDA-MB-435 cells at 10 uM relative to control; type: functional; conditions: values are per cent of control
How it was run: (§1)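 Single-dose preliminary screen in the NCI human cancer cell line panel, run by the NIH. Percent inhibition of cell line growth was calculated by comparison with untreated samples.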

cells [1] = type: functional; conditions: Homo sapiens, Cancer cell lines
MDA-MB-468 = experiment: Growth inhibition of human MDA-MB-468 cells at 10 uM relative to control; type: functional; conditions: values are per cent of control; how it was run: as §1
U-251 = experiment: Growth inhibition of human U251 cells at 10 uM relative to control; type: functional; conditions: values are per cent of control
How it was run: (§2)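 Single-dose NCI human tumour cell line screen, run by the NIH. Percent inhibition of cell line growth was calculated by comparison with untreated samples.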

HCT-116 = experiment: Growth inhibition of human HCT116 cells at 10 uM relative to control; type: functional; conditions: values are per cent of control; how it was run: as §1
Histone deacetylase 1 = Histone deacetylase 1 (Homo sapiens, UniProt Q13547); experiment: Inhibition of human HDAC1
Sequence of Histone deacetylase 1 (Q13547 whole entry): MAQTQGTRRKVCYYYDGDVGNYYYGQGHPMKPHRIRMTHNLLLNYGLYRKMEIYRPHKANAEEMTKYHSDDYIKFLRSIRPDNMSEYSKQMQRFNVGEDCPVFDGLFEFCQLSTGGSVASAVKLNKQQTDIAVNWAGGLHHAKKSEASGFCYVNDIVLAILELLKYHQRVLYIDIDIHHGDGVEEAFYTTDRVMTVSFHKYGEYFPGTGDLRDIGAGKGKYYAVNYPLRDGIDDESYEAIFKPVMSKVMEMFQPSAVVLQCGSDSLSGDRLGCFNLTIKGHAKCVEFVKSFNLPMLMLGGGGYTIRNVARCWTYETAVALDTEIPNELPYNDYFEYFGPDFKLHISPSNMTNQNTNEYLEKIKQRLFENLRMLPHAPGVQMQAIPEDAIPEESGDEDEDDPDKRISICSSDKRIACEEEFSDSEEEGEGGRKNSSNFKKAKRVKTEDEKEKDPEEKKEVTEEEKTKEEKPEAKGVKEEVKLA

NCI-H322M = experiment: Growth inhibition of human NCI-H322M cells at 10 uM relative to control; type: functional; conditions: values are per cent of control; how it was run: as §1
UACC-257 = experiment: Growth inhibition of human UACC257 cells at 10 uM relative to control; type: functional; conditions: values are per cent of control; how it was run: as §2
RXF 393 = experiment: Growth inhibition of human […] cells; type: functional
OVCAR-4 = experiment: Growth inhibition of human OVCAR4 cells at 10 uM relative to control; type: functional; conditions: values are per cent of control; how it was run: as §1
TK-10 = experiment: Growth inhibition of human TK10 cells at 10 uM relative to control; type: functional; conditions: values are per cent of control; how it was run: as §2
A549 = experiment: Growth inhibition of human A549 cells at 10 uM relative to control; type: functional; conditions: values are per cent of control; how it was run: as §1
HT-29 = experiment: Growth inhibition of human HT-29 cells at 10 uM relative to control; type: functional; conditions: values are per cent of control; how it was run: as §1
KM12 = experiment: Growth inhibition of human KM12 cells at 10 uM relative to control; type: functional; conditions: values are per cent of control; how it was run: as §1
HCT-15 = experiment: Growth inhibition of human HCT15 cells at 10 uM relative to control; type: functional; conditions: values are per cent of control; how it was run: as §1
OVCAR-5 = experiment: Growth inhibition of human OVCAR5 cells at 10 uM relative to control; type: functional; conditions: values are per cent of control; how it was run: as §1
[2] = Growth inhibition of human RPMI8266 cells at 10 uM relative to control; type: functional; conditions: values are per cent of control; how it was run: as §1
BT-549 = experiment: Growth inhibition of human BT549 cells at 10 uM relative to control; type: functional; conditions: values are per cent of control; how it was run: as §1
MCF7 = experiment: Growth inhibition of human MCF7 cells at 10 uM relative to control; type: functional; conditions: values are per cent of control; how it was run: as §1
NCI-H522 = experiment: Growth inhibition of human NCI-H522 cells at 10 uM relative to control; type: functional; conditions: values are per cent of control; how it was run: as §1
UACC-62 = experiment: Growth inhibition of human UACC62 cells at 10 uM relative to control; type: functional; conditions: values are per cent of control; how it was run: as §2
HOP-62 = experiment: Growth inhibition of human HOP62 cells at 10 uM relative to control; type: functional; conditions: values are per cent of control; how it was run: as §1
K562 = experiment: Growth inhibition of human K562 cells at 10 uM relative to control; type: functional; conditions: values are per cent of control; how it was run: as §1
OVCAR-3 = experiment: Growth inhibition of human OVCAR-3 cells at 10 uM relative to control; type: functional; conditions: values are per cent of control; how it was run: as §1
NCI-H460 = experiment: Growth inhibition of human NCI-H460 cells at 10 uM relative to control; type: functional; conditions: values are per cent of control; how it was run: as §1
M14 = experiment: Growth inhibition of human M14 cells at 10 uM relative to control; type: functional; conditions: values are per cent of control; how it was run: as §1
SF-295 = experiment: Growth inhibition of human SF295 cells at 10 uM relative to control; type: functional; conditions: values are per cent of control; how it was run: as §1
cells [3] = type: functional; conditions: Homo sapiens, Cancer cell lines; remark: listed apart in the source
ACHN = experiment: Growth inhibition of human ACHN cells at 10 uM relative to control; type: functional; conditions: values are per cent of control; how it was run: as §1
cells [4] = type: functional; conditions: Homo sapiens, Cancer cell lines; remark: listed apart in the source
786-0 = experiment: Growth inhibition of human 786-0 cells at 10 uM relative to control; type: functional; conditions: values are per cent of control; how it was run: as §1
HCC 2998 = experiment: Growth inhibition of human HCC2998 cells at 10 uM relative to control; type: functional; conditions: values are per cent of control; how it was run: as §1
SK-MEL-5 = experiment: Growth inhibition of human SK-MEL-5 cells at 10 uM relative to control; type: functional; conditions: values are per cent of control; how it was run: as §1
Melanoma cell = experiment: cells; type: functional; conditions: Homo sapiens

## O=C(/C=C/c1cn(C/C=C/c2ccccc2)nn1)NO
MDA-MB-435
  growth, % of control at 10 µM: 21.3%
Cells [1]
  inhibition at 10 µM: -18%
MDA-MB-468
  growth, % of control at 10 µM: 45.8%
U-251
  growth, % of control at 10 µM: -89.9%
HCT-116
  growth, % of control at 10 µM: -69%
Histone deacetylase 1
  IC50: 104 nM
NCI-H322M
  growth, % of control at 10 µM: 9.59%
UACC-257
  growth, % of control at 10 µM: -32.1%
RXF 393
  GI50: < 10 nM
OVCAR-4
  growth, % of control at 10 µM: 55.7%
TK-10
  growth, % of control at 10 µM: -8.37%
A549
  growth, % of control at 10 µM: -8.94%
HT-29
  growth, % of control at 10 µM: 12%
KM12
  growth, % of control at 10 µM: 8.61%
HCT-15
  growth, % of control at 10 µM: 9.7%
OVCAR-5
  growth, % of control at 10 µM: 1.43%
[2]
  growth, % of control at 10 µM: -13.9%
BT-549
  growth, % of control at 10 µM: 43.3%
MCF7
  growth, % of control at 10 µM: 13.6%
NCI-H522
  growth, % of control at 10 µM: 8.32%
UACC-62
  growth, % of control at 10 µM: -71.2%
HOP-62
  growth, % of control at 10 µM: -31.7%
K562
  growth, % of control at 10 µM: -10.9%
OVCAR-3
  growth, % of control at 10 µM: -16.2%
NCI-H460
  growth, % of control at 10 µM: 7.36%
M14
  growth, % of control at 10 µM: 1.63%
SF-295
  growth, % of control at 10 µM: -55.5%
Cells [3]
  growth percent at 10 µM: -20%
ACHN
  growth, % of control at 10 µM: -51.2%
Cells [4]
  inhibition at 10 µM: 1%
786-0
  growth, % of control at 10 µM: -36.1%
HCC 2998
  growth, % of control at 10 µM: -1.33%
SK-MEL-5
  growth, % of control at 10 µM: -79%
Melanoma cell
  inhibition at 10 µM: -43%
